Measurements reported in PMC2949545 (Environment international, 2010).
Several values for one entry are separate records, joined by “and”; a condition that tells them apart may be missing. Equal entries are not always repeated. Where two headings read alike, the source gives them in different places.

Assays:
LacI gene [1] = assay: BigBlue lacI mutant and mutation frequency analysis, female liver; format: in vivo, F344 BigBlue rats; details: for Mutants per 10^6 plaques (mutant frequency): 4 weekly i.p. injections, sacrifice PND75; for Mutation Frequency (MF) ± SE (corrected) / Number of Mutations (corrected): after sequencing; for Number of Mutations (corrected): duplicates and non-mutants excluded
Method in brief: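 Female F344 BigBlue rats (lacI transgene), 4/group, got i.p. test compound, positive control or corn oil (5 ml/kg) weekly on PND 37, 44, 51, 58 and were killed on PND75. Genomic DNA from 50 mg central liver was lambda-packaged, infected into E. coli and plated in X-gal top agar overnight. Blue plaques were counted, with >100,000 pfu/animal. Mutant frequency = blue plaques/pfu, per 10^6 ± SE.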

LacI = details: ref Lehmann et al. 2007, cited from earlier work; for frameshift mutations, % of mutations: male livers, control 19%
[2] = ref Li et al. 1997; cited from earlier work
LacI gene [3] = assay: LacI gene sequencing, type of mutations; format: in vivo, F344 BigBlue rats; details: female liver; for Deletions, distinct mutations / Insertions, distinct mutations / Transitions, distinct mutations / Transversions, distinct mutations: number; for frameshift mutations (deletions and insertions), % of all mutations: solvent controls 18%
[4] = Body weight gain during the study period; format: in vivo, F344 BigBlue rats; details: for reduction of weight gain during the treatment period: versus control
liver mRNA = assay: Gene expression analysis of female liver RNA; format: in vivo, F344 BigBlue rats; details: for number of unique genes significantly changed: p < 0.0001 and fold change > 5 versus corn oil control, pooled RNA
F344 BigBlue rats [5] = assay: Histological analysis of spleen, lung and liver; format: in vivo; details: animal 1 – 4
Method in brief: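 In both genders, frozen tissue sampled at PND75 sacrifice (4 weekly i.p. doses, 4 rats/group) was cut into four-micron sections. Sections were stained with hematoxylin/eosin and examined by light microscopy for histological anomalies in each animal.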

F344 BigBlue rats [6] = details: Male; animal 1 – 4; previously reported; ref Lehmann et al. 2007; Maddox et al. 2008; cited from earlier work
F344 BigBlue rats [7] = assay: Organ weights normalized to body weight; format: in vivo
Method in brief: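 Rats of both genders, 4/group, were given 4 weekly i.p. doses in corn oil and killed on PND75 by CO2 then cervical dislocation. Liver and other organs were excised and weighed, and weights were expressed as g per 100 g body weight. ANOVA used treatment, gender and their interaction.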

[8] = ref Espandiari et al. 2004; cited from earlier work
[9] = versus corn oil control, up-regulated

For Cc1ccc2cc3c(ccc4ccccc43)c3c2c1CC3 [3-MC, 3-Methylcholanthrene, reference compound], the “significance of the increase in mutation frequency compared to control” value (LacI gene [1]) was “failed marginally to reach statistical significance”, the “Mutants per 10^6 plaques (mutant frequency)” value (LacI gene [1]) was 48.4 per 10^6 plaques and the “Mutation Frequency (MF) ± SE (corrected)” value (LacI gene [1]) was 43.5 per 10^6 pfu and 43.5 ± 14.8 per 10^6 pfu. The “Number of Mutations (corrected)” value (LacI gene [1]) was 28, the “frameshift mutations, % of mutations” value (LacI) was 27% and the “increase in mutation frequency” value (LacI; male rodents, liver) was “about 5 fold”. For the same molecule, the “persistence in the liver” value [2] was 2 weeks, the “Deletions, % of total” value (LacI gene [3]) was 18% and the “Insertions, % of total” value (LacI gene [3]) was 14%. For the same molecule, the “Total Mutations” value (LacI gene [3]) was 28, the “Transitions, % of total” value (LacI gene [3]) was 32% and the “Transversions, % of total” value (LacI gene [3]) was 36%. The “frameshift mutations (deletions and insertions) observed, number” value (LacI gene [3]; expected 5 from solvent control proportions) was 9, the “Deletions, distinct mutations” value (LacI gene [3]) was 5 and the “Insertions, distinct mutations” value (LacI gene [3]) was 4. The “Transitions, distinct mutations” value (LacI gene [3]) was 9, the “Transversions, distinct mutations” value (LacI gene [3]) was 10 and the “frameshift mutations (deletions and insertions), % of all mutations” value (LacI gene [3]) was 32%. For the same molecule, the “Weight Gain (average ± StDev)” value ([4]; Female, control 80.7 ± 7.42) was 61.8 ± 7.78 ^# gram, the “Weight Gain (average ± StDev)” value ([4]; Male, control 159.7 ± 7.63) was 90.4 ± 25.6 gram and the “reduction of weight gain during the treatment period” value ([4]; females) was 23%. The “reduction of weight gain during the treatment period” value ([4]; males) was 43%, the “number of unique genes significantly changed” value (liver mRNA) was “Seventyfive” and the “calca (calcitonin/calcitonin-related polypeptide a) expression” value (liver mRNA; versus corn oil control) was “up regulated”. The “csda (cold shock domain protein A) expression” value (liver mRNA; versus corn oil control) was “up regulated”, the “trib3 (tribbles homolog 3) expression” value (liver mRNA; versus corn oil control) was “up regulated” and the “CYP1A2 gene expression increase” value (liver mRNA; versus corn oil control, up) was 58 fold. The “UGT1A2 gene expression increase” value (liver mRNA; versus corn oil control, up) was 13 fold, the “akr7a3 (aldo-keto reductases 7a3) expression change” value (liver mRNA; versus corn oil control, up) was 16 fold and the “bcl10 (B-cell CLL/lymphoma 10) expression change” value (liver mRNA; versus corn oil control, up) was 16.3 fold. For the same molecule, the “ephx1 (epoxide hydrolase 1) expression change” value (liver mRNA; versus corn oil control, up) was 9.9 fold, the “gdnf (glial cell derived neurotrophic factor) expression change” value (liver mRNA; versus corn oil control, up) was 6.0 fold and the “glrx1 (glutaredoxin 1) expression change” value (liver mRNA; versus corn oil control, up) was 10.2 fold. The “hmox1 (heme oxygenase 1) expression change” value (liver mRNA; versus corn oil control, up) was 16.3 fold, the “mgst2 (microsomal glutathione S-transferase 2) expression change” value (liver mRNA; versus corn oil control, up) was 7.9 fold and the “ptgs1 (prostaglandin-endoperoxide synthase 1) expression change” value (liver mRNA; versus corn oil control, up) was 27.8 fold. For the same molecule, the smarcb1 expression change (liver mRNA; versus corn oil control, up) was 8.5 fold, the “Organ Pathology, LIVER” value (F344 BigBlue rats [5]; Female) was “only scattered foci of necrosis, prominent Kupffer cells and focal perilobular lymphocytes in two of the four animals” and the “Organ Pathology, LUNG” value (F344 BigBlue rats [5]; Female) was 1: Bronchopneumonia with what looks like early ARDS. Pulmonary edema 2: Bronchopneumonia with what looks like early ARDS more so than #1. Pulmonary edema. 3: Focal acute inflammation with increased intra-alveolar macrophages 4: No abnormality. For the same molecule, the “Organ Pathology, SPLEEN” value (F344 BigBlue rats [5]; Female) was “No abnormality”, the “Organ Pathology, SPLEEN” value (F344 BigBlue rats [5]; Male) was “No abnormality” and the “Organ Pathology, LIVER” value (F344 BigBlue rats [6]) was “centrilobular necrosis, in some cases severe, was the dominat finding”. For the same molecule, the “Organ Pathology, LUNG” value (F344 BigBlue rats [6]) was 1: No abnormality 2 + 3: Focal perivascular lymphocytes. 4: Focal perivascular lymphocytes with increased intra-alveolar macrophages, the “increase in liver mass compared to corn oil controls” value (F344 BigBlue rats [7]; female rats) was “over 30%” and the “increase in lung mass compared to corn oil controls” value (F344 BigBlue rats [7]; female rats) was “over 30%”. For the same molecule, the “increase in spleen mass compared to corn oil controls” value (F344 BigBlue rats [7]; female rats) was “over 30%”, the “liver weight relative to body weight compared to corn oil treated rats” value (F344 BigBlue rats [7]; female rats) was “nearly doubled in weight per grams of body weight” and the relative lung weight (F344 BigBlue rats [7]; female rats) was “more than doubling of the relative lung weight”. For the same molecule, the “spleen, thymus and adrenal gland weights relative to controls” value (F344 BigBlue rats [7]; females) was “increased spleen weights and decreased the thymus and adrenal gland weights”.
With Oc1ccc(-c2ccc(Cl)cc2)cc1 [4′-OH-PCB3] the “significance of the increase in mutation frequency compared to control” value (LacI gene [1]) was “neither PCB3 (p=0.429) nor 4′-OH-PCB3 (p=0.581) increased the mutation frequency significantly”, the “Mutants per 10^6 plaques (mutant frequency)” value (LacI gene [1]) was 27.3 per 10^6 plaques and the “Mutation Frequency (MF) ± SE (corrected)” value (LacI gene [1]) was 27.2 ± 6.6 per 10^6 pfu. The “Number of Mutations (corrected)” value (LacI gene [1]) was 19, the “frameshift mutations, % of mutations” value (LacI) was 22% and the “Deletions, % of total” value (LacI gene [3]) was 12%. The “Insertions, % of total” value (LacI gene [3]) was 24%, the “Transitions, % of total” value (LacI gene [3]) was 35% and the “Transversions, % of total” value (LacI gene [3]) was 29%. For the same molecule, the “Deletions, distinct mutations” value (LacI gene [3]) was 2, the “Insertions, distinct mutations” value (LacI gene [3]) was 4 and the “Transitions, distinct mutations” value (LacI gene [3]) was 6. The “Transversions, distinct mutations” value (LacI gene [3]) was 5, the “frameshift mutations (deletions and insertions), % of all mutations” value (LacI gene [3]) was 36% and the “Weight Gain (average ± StDev)” value ([4]; Female, control 80.7 ± 7.42) was 85.3 ± 4.13 gram. For the same molecule, the “Weight Gain (average ± StDev)” value ([4]; Male, control 159.7 ± 7.63) was 129.6 ± 17.50 gram, the “effect on weight gain compared to control” value ([4]; either gender) was “Neither PCB3 nor 4′-OH-PCB3 had a significant effect on weight gain in either gender” and the “number of unique genes significantly changed” value (liver mRNA) was 157. The “cul1 (cullin 1) expression change” value (liver mRNA; versus corn oil control, down) was 36.3 fold, the “ei24 (etoposide induced 2.4 mRNA) expression change” value (liver mRNA; versus corn oil control, down) was 28.1 fold and the cyp2b2 expression change (liver mRNA; versus corn oil control, down-regulated) was roughly 19 fold. For the same molecule, the “aqp2 (aquaporin 2) expression change” value (liver mRNA; versus corn oil control, up) was 6.6 fold, the “bnip3l (BCL2/adenovirus E1B interacting protein 3-like) expression change” value (liver mRNA; versus corn oil control, up) was 5.8 fold and the “kdr (kinase insert domain protein receptor) expression change” value (liver mRNA; versus corn oil control, up) was 6.4 fold. For the same molecule, the “sh3glb1 (SH3-domain GRB2-like endophilin B1) expression change” value (liver mRNA; versus corn oil control, up) was 6.3 fold, the “stat1 (signal transducer and activator of transcription 1) expression change” value (liver mRNA; versus corn oil control, up) was 10.6 fold and the “syvn1 (synovial apoptosis inhibitor 1) expression change” value (liver mRNA; versus corn oil control, up) was 26.7 fold. The Cyp2j4 expression change (liver mRNA; [9]) was 8.8 fold, the “sult1b1 (sulfotransforase 1b1) expression change” value (liver mRNA; [9]) was roughly 7 fold and the “Organ Pathology, LIVER” value (F344 BigBlue rats [5]; Female) was “rare acidophilic bodies, but 3 of 4 animals had patchy hepatocellular necrosis and chronic inflammation and 1: Rare acidophilic bodies with patchy hepatocellular necrosis and chronic inflammation. 2 + 3: Rare acidophilic bodies with patchy hepatocellular necrosis and chronic inflammation. 4: Scattered acidophilic bodies with dilated sinusoids”. For the same molecule, the “Organ Pathology, LUNG” value (F344 BigBlue rats [5]; Female) was 1: Minimal acute inflammation 2: Almost normal with focal perivascular lymphocytes. 3: No abnormality. 4: Patchy bronchopneumonia with early ARDS. Perivascular lymphocytes increased, the “Organ Pathology, SPLEEN” value (F344 BigBlue rats [5]; Female) was 1 – 4: Reduced mantle and the “Organ Pathology, SPLEEN” value (F344 BigBlue rats [5]; Male) was 1: No abnormality 2 + 3: Reduced mantle with focally increased neutrophils. 4: Reduced mantle with focally increased neutrophils with red pulp congestion. The “Organ Pathology, LIVER” value (F344 BigBlue rats [6]) was “all four male 4′-OH-PCB3 livers showed dilated sinosoids and 1: dilated sinusoids, rare acidophil body. No obvious inflammation. 2, 3, and 4: dilated sinusoids,. Focal lymphocyte cluster with rare acidophil body. Minimal portal tract inflammation”, the “Organ Pathology, LUNG” value (F344 BigBlue rats [6]) was 1 + 2: No abnormality. 3 + 4: Minimal perivascular lymphocytes and the “impact on liver, lung and spleen weights” value (F344 BigBlue rats [7]; versus corn oil controls) was “no statistically significant impact”. For the same molecule, the “result in the modified Solt-Farber Initiation Protocol” value [8] was “positive”.
